Values after ≈ are worked out from the molar mass of the structure shown.
What was measured:
Assay type in all cases: functional
Staphylococcus aureus [1] = assay: Antibacterial activity against methicillin-sensitive Staphylococcus aureus isolate 12-7
Method in brief: (§1)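 MIC determined in vitro by a standard technique and defined as the lowest compound concentration giving complete inhibition of bacterial growth. The Gram-positive and Gram-negative panels were tested alongside gemifloxacin, levofloxacin and ciprofloxacin reference drugs.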

Klebsiella pneumoniae [2] = assay: Antibacterial activity against extended-spectrum beta-lactamase-producing Klebsiella pneumoniae isolate 12-1; method in brief: as §1
Escherichia coli [3] = assay: Antibacterial activity against Escherichia coli isolate 12-1; method in brief: as §1
Pseudomonas aeruginosa [4] = assay: Antibacterial activity against Pseudomonas aeruginosa isolate 12-1; method in brief: as §1
[5] = test system: Staphylococcus epidermidis; assay: Antibacterial activity against methicillin-sensitive Staphylococcus epidermidis isolate 12-2; method in brief: as §1
Klebsiella pneumoniae [6] = assay: Antibacterial activity against extended-spectrum beta-lactamase-producing Klebsiella pneumoniae isolate 12-4; method in brief: as §1
Pseudomonas aeruginosa [7] = assay: Antibacterial activity against Pseudomonas aeruginosa isolate 12-2; method in brief: as §1
Escherichia coli [8] = assay: Antibacterial activity against extended-spectrum beta-lactamase-producing Escherichia coli isolate 12-2; method in brief: as §1
Pseudomonas aeruginosa [9] = assay: Antibacterial activity against Pseudomonas aeruginosa ATCC 27853; method in brief: as §1
Staphylococcus aureus [10] = assay: Antibacterial activity against methicillin-resistant Staphylococcus aureus isolate 12-15
Method in brief: (§2)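 MIC determined in vitro by standard techniques, defined as the lowest compound concentration giving complete inhibition of bacterial growth. Gemifloxacin, levofloxacin and ciprofloxacin were tested alongside as reference drugs.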

[11] = test system: Staphylococcus epidermidis; assay: Antibacterial activity against methicillin-resistant Staphylococcus epidermidis isolate 12-35; method in brief: as §2
Staphylococcus aureus [12] = assay: Antibacterial activity against methicillin-sensitive Staphylococcus aureus isolate 12-6; method in brief: as §1
Staphylococcus aureus [13] = assay: Antibacterial activity against Staphylococcus aureus […]; method in brief: as §1
Staphylococcus aureus [14] = assay: Antibacterial activity against methicillin-resistant Staphylococcus aureus isolate 12-13; method in brief: as §2
[15] = test system: Staphylococcus epidermidis; assay: Antibacterial activity against methicillin-resistant Staphylococcus epidermidis isolate 12-33; method in brief: as §2
Escherichia coli [16] = assay: Antibacterial activity against extended-spectrum beta-lactamase-producing Escherichia coli isolate 12-1; method in brief: as §1
Klebsiella pneumoniae [17] = assay: Antibacterial activity against Klebsiella pneumoniae isolate 12-2; method in brief: as §1
Klebsiella pneumoniae [18] = assay: Antibacterial activity against Klebsiella pneumoniae isolate 12-4; method in brief: as §1
[19] = test system: Staphylococcus epidermidis; assay: Antibacterial activity against methicillin-sensitive Staphylococcus epidermidis isolate 12-3; method in brief: as §1
[20] = test system: Staphylococcus epidermidis; assay: Antibacterial activity against methicillin-resistant Staphylococcus epidermidis isolate 12-5; method in brief: as §2
Streptococcus pneumoniae [21] = assay: Antibacterial activity against Streptococcus pneumoniae isolate 12-5; method in brief: as §1
Klebsiella pneumoniae [22] = assay: Antibacterial activity against Klebsiella pneumoniae isolate 12-1; method in brief: as §1
Staphylococcus aureus [23] = assay: Antibacterial activity against methicillin-resistant Staphylococcus aureus isolate 12-3; method in brief: as §2
Escherichia coli [24] = assay: Antibacterial activity against Escherichia coli isolate 12-4; method in brief: as §1
[25] = test system: Staphylococcus epidermidis; assay: Antibacterial activity against methicillin-sensitive Staphylococcus epidermidis isolate 12-1; method in brief: as §1
Staphylococcus aureus [26] = assay: Antibacterial activity against methicillin-sensitive Staphylococcus aureus isolate 12-10; method in brief: as §1
Klebsiella pneumoniae [27] = assay: Antibacterial activity against extended-spectrum beta-lactamase-producing Klebsiella pneumoniae isolate 12-2; method in brief: as §1
Escherichia coli [28] = assay: Antibacterial activity against Escherichia coli isolate 12-5; method in brief: as §1
Escherichia coli [29] = assay: Antibacterial activity against Escherichia coli ATCC 25922; method in brief: as §1
Streptococcus pneumoniae [30] = assay: Antibacterial activity against Streptococcus pneumoniae isolate 12-2; method in brief: as §1
Escherichia coli [31] = assay: Antibacterial activity against extended-spectrum beta-lactamase-producing Escherichia coli isolate 12-4; method in brief: as §1

Row | Compound | MIC (Staphylococcus aureus [1]) | MIC (Klebsiella pneumoniae [2]) | MIC (Escherichia coli [3]) | MIC (Pseudomonas aeruginosa [4]) | MIC [5] | MIC (Klebsiella pneumoniae [6]) | MIC (Pseudomonas aeruginosa [7]) | MIC (Escherichia coli [8]) | MIC (Pseudomonas aeruginosa [9]) | MIC (Staphylococcus aureus [10]) | MIC [11] | MIC (Staphylococcus aureus [12]) | MIC (Staphylococcus aureus [13]) | MIC (Staphylococcus aureus [14]) | MIC [15] | MIC (Escherichia coli [16]) | MIC (Klebsiella pneumoniae [17]) | MIC (Klebsiella pneumoniae [18]) | MIC [19] | MIC [20] | other results
1 | CO/N=C1\CN(c2c(F)cc3c(=O)c(C(=O)O)cn4c3c2OC[C@@H]4C)CCC1N (some centres undefined) | 64 µg/mL (≈ 158 µM) | 0.5 µg/mL (≈ 1.24 µM) | 4 µg/mL (≈ 9.89 µM) | 16 µg/mL (≈ 39.6 µM) | 1 µg/mL (≈ 2.47 µM) | 128 µg/mL (≈ 317 µM) | 16 µg/mL (≈ 39.6 µM) | > 128 µg/mL | 32 µg/mL (≈ 79.1 µM) | 1 µg/mL (≈ 2.47 µM) | 0.5 µg/mL (≈ 1.24 µM) | 0.5 µg/mL (≈ 1.24 µM) | 0.5 µg/mL (≈ 1.24 µM) | 1 µg/mL (≈ 2.47 µM) | 0.5 µg/mL (≈ 1.24 µM) | 128 µg/mL (≈ 317 µM) | 1 µg/mL (≈ 2.47 µM) | 1 µg/mL (≈ 2.47 µM) | 0.5 µg/mL (≈ 1.24 µM) | 0.5 µg/mL (≈ 1.24 µM) | MIC (Streptococcus pneumoniae [21]): 0.5 µg/mL (≈ 1.24 µM); MIC (Klebsiella pneumoniae [22]): 8 µg/mL (≈ 19.8 µM); MIC (Staphylococcus aureus [23]): 1 µg/mL (≈ 2.47 µM); MIC (Escherichia coli [24]): > 128 µg/mL; MIC [25]: 0.5 µg/mL (≈ 1.24 µM); MIC (Staphylococcus aureus [26]): 0.25 µg/mL (≈ 0.618 µM); MIC (Klebsiella pneumoniae [27]): 16 µg/mL (≈ 39.6 µM); MIC (Escherichia coli [28]): 128 µg/mL (≈ 317 µM); MIC (Escherichia coli [29]): 8 µg/mL (≈ 19.8 µM); MIC (Streptococcus pneumoniae [30]): 0.5 µg/mL (≈ 1.24 µM); MIC (Escherichia coli [31]): 16 µg/mL (≈ 39.6 µM)
2 | CCO/N=C1\CN(c2nc3c(cc2F)c(=O)c(C(=O)O)cn3C2CC2)CCC1NC (centres undefined) | 32 µg/mL (≈ 76.7 µM) | 64 µg/mL (≈ 153 µM) | 32 µg/mL (≈ 76.7 µM) | 128 µg/mL (≈ 307 µM) | 4 µg/mL (≈ 9.58 µM) | > 128 µg/mL | 128 µg/mL (≈ 307 µM) | > 128 µg/mL | 4 µg/mL (≈ 9.58 µM) | 4 µg/mL (≈ 9.58 µM) | 1 µg/mL (≈ 2.4 µM) | 0.25 µg/mL (≈ 0.599 µM) | 0.5 µg/mL (≈ 1.2 µM) | 4 µg/mL (≈ 9.58 µM) | 0.25 µg/mL (≈ 0.599 µM) | > 128 µg/mL | 4 µg/mL (≈ 9.58 µM) | 2 µg/mL (≈ 4.79 µM) | 1 µg/mL (≈ 2.4 µM) | 1 µg/mL (≈ 2.4 µM) | MIC (Streptococcus pneumoniae [21]): 0.25 µg/mL (≈ 0.599 µM); MIC (Klebsiella pneumoniae [22]): 4 µg/mL (≈ 9.58 µM); MIC (Staphylococcus aureus [23]): 4 µg/mL (≈ 9.58 µM); MIC (Escherichia coli [24]): > 128 µg/mL; MIC [25]: 1 µg/mL (≈ 2.4 µM); MIC (Staphylococcus aureus [26]): 0.5 µg/mL (≈ 1.2 µM); MIC (Klebsiella pneumoniae [27]): > 128 µg/mL; MIC (Escherichia coli [28]): > 128 µg/mL; MIC (Escherichia coli [29]): 4 µg/mL (≈ 9.58 µM); MIC (Streptococcus pneumoniae [30]): 0.25 µg/mL (≈ 0.599 µM); MIC (Escherichia coli [31]): 32 µg/mL (≈ 76.7 µM)
3 | CNC1CCN(c2c(F)cc3c(=O)c(C(=O)O)cn(C4CC4)c3c2OC)C/C1=N\OC (centres undefined) | 0.125 µg/mL (≈ 0.289 µM) | 16 µg/mL (≈ 37 µM) | 4 µg/mL (≈ 9.25 µM) | 16 µg/mL (≈ 37 µM) | 0.5 µg/mL (≈ 1.16 µM) | 0.5 µg/mL (≈ 1.16 µM) | 16 µg/mL (≈ 37 µM) | > 128 µg/mL | 8 µg/mL (≈ 18.5 µM) | 0.25 µg/mL (≈ 0.578 µM) | 0.06 µg/mL (≈ 0.139 µM) | 0.06 µg/mL (≈ 0.139 µM) | 0.25 µg/mL (≈ 0.578 µM) | 0.25 µg/mL (≈ 0.578 µM) | 0.125 µg/mL (≈ 0.289 µM) | > 128 µg/mL | 2 µg/mL (≈ 4.62 µM) | 0.5 µg/mL (≈ 1.16 µM) | 0.25 µg/mL (≈ 0.578 µM) | 0.06 µg/mL (≈ 0.139 µM) | MIC (Streptococcus pneumoniae [21]): 0.125 µg/mL (≈ 0.289 µM); MIC (Klebsiella pneumoniae [22]): 1 µg/mL (≈ 2.31 µM); MIC (Staphylococcus aureus [23]): 0.25 µg/mL (≈ 0.578 µM); MIC (Escherichia coli [24]): > 128 µg/mL; MIC [25]: 0.25 µg/mL (≈ 0.578 µM); MIC (Staphylococcus aureus [26]): 0.06 µg/mL (≈ 0.139 µM); MIC (Klebsiella pneumoniae [27]): 16 µg/mL (≈ 37 µM); MIC (Escherichia coli [28]): 128 µg/mL (≈ 296 µM); MIC (Escherichia coli [29]): 0.125 µg/mL (≈ 0.289 µM); MIC (Streptococcus pneumoniae [30]): 0.125 µg/mL (≈ 0.289 µM); MIC (Escherichia coli [31]): 32 µg/mL (≈ 74 µM)
4 | CO/N=C1\CN(c2c(F)cc3c(=O)c(C(=O)O)cn(C4CC4)c3c2OC)CCC1N (centres undefined) | 8 µg/mL (≈ 19.1 µM) | 8 µg/mL (≈ 19.1 µM) | 2 µg/mL (≈ 4.78 µM) | 16 µg/mL (≈ 38.2 µM) | 0.5 µg/mL (≈ 1.19 µM) | 64 µg/mL (≈ 153 µM) | 16 µg/mL (≈ 38.2 µM) | 64 µg/mL (≈ 153 µM) | 4 µg/mL (≈ 9.56 µM) | 0.25 µg/mL (≈ 0.597 µM) | 0.25 µg/mL (≈ 0.597 µM) | 0.25 µg/mL (≈ 0.597 µM) | 0.06 µg/mL (≈ 0.143 µM) | 0.25 µg/mL (≈ 0.597 µM) | 2 µg/mL (≈ 4.78 µM) | 64 µg/mL (≈ 153 µM) | 2 µg/mL (≈ 4.78 µM) | 0.5 µg/mL (≈ 1.19 µM) | 0.25 µg/mL (≈ 0.597 µM) | 0.25 µg/mL (≈ 0.597 µM) | MIC (Streptococcus pneumoniae [21]): 2 µg/mL (≈ 4.78 µM); MIC (Klebsiella pneumoniae [22]): 2 µg/mL (≈ 4.78 µM); MIC (Staphylococcus aureus [23]): 0.25 µg/mL (≈ 0.597 µM); MIC (Escherichia coli [24]): 128 µg/mL (≈ 306 µM); MIC [25]: 0.25 µg/mL (≈ 0.597 µM); MIC (Staphylococcus aureus [26]): 0.125 µg/mL (≈ 0.299 µM); MIC (Klebsiella pneumoniae [27]): 16 µg/mL (≈ 38.2 µM); MIC (Escherichia coli [28]): 64 µg/mL (≈ 153 µM); MIC (Escherichia coli [29]): 4 µg/mL (≈ 9.56 µM); MIC (Streptococcus pneumoniae [30]): 0.25 µg/mL (≈ 0.597 µM); MIC (Escherichia coli [31]): 16 µg/mL (≈ 38.2 µM)
